This is a sample that favours compounds with a hit; in the whole collection about 2.1% have one here.
CCR6 antagonist: CCR6 receptor antagonists, primary screen, cell-based, CHO-K1, luminescence, beta-arrestin, uHTS | 0.49% of 340,000 active | inhibition, % at 20 µM | C-C chemokine receptor type 6 (Homo sapiens), P51684 | CHO-K1 CCR6 PathHunter beta-arrestin, CCL20-stimulated;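 active means compounds whose inhibition of the agonist-driven luminescence signal at 20 µM reaches about 50%, limit read from the data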;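 further: cells stimulated with CCL20 at 14 nM final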
Target sequence (P51684 whole entry, looked up): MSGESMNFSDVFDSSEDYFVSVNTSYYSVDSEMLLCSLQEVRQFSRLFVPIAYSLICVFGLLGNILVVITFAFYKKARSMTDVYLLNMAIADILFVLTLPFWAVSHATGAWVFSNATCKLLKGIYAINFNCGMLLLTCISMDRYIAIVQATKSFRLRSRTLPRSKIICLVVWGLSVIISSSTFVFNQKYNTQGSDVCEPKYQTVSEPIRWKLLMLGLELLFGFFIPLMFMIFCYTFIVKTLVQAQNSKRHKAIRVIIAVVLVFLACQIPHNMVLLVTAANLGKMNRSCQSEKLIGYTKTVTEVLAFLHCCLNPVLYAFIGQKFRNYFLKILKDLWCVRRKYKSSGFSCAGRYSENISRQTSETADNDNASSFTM
CXCR6 inh: CXCR6 receptor inhibitors, primary screen, cell-based, beta-arrestin, luminescence, CHO-K1 PathHunter, 1536-well | inhibition, % at 20 µM | AID 602244, 2012 | C-X-C chemokine receptor type 6 (Homo sapiens), O00574 | 0.36% of 360,000 active; in the data active means inhibition above about 34%, passing the limit was not always enough;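 further: antagonist mode with CXCL16 agonist at 10 nM final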
APJ antagonist: antagonists of human apelin receptor APJ, primary screen, CHO-K1 cells, beta-arrestin complementation, luminescence | P35414 | inhibition, % at 20 µM | 0.32% of 330,000 active | AID 2521, 2010;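 active means inhibition above about 40% at 20 µM, limit read from the data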;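 further: cells challenged with 10 nM apelin-13 agonist together with compound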
EBI2 block: EBI2 receptor antagonists, beta-arrestin recruitment, primary screen, cell-based, luminescence, 7a,25-OHC stimulation, uHTS. 7a,25-OHC stimulated. inhibition, % at 5 µM. 0.81% of 360,000 active; in the data active means inhibition above about 38%;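 further: enzyme fragment complementation signal reports receptor beta-arrestin coupling in cells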
APJ ag: agonists of human apelin receptor APJ, primary screen, CHO-K1 cells, PathHunter beta-arrestin, luminescence; P35414; 0% DMSO wells, 100% apelin; activation, % at 20 µM; 0.11% of 330,000 active;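 active means activation more than six SD over the plate average, tested at 20 µM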
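Test system: CHO-K1 APJ beta-arrestin complementation cell line. Amount: cell density 1000 per well. Controls: DMSO negative, 10 nM Apelin-13 positive. Signal: luminescent beta-gal fragment complementation, chemiluminescent substrate. Read-out basis: agonist-driven arrestin binding to APJ. Timing: compound stimulation 90 min at 25 °C, detection 60 min.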
m5-HT2A agonist: mouse Htr2a agonists via beta-arrestin recruitment, primary screen, cell-based, luminescence | CHO-K1 mHTR2A beta-arrestin complementation; percent of 30 µM serotonin response | 5-hydroxytryptamine receptor 2A (Mus musculus), P35363 | activation, % at 7.6 µM | 0.66% of 360,000 active;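 active means activation above a run cutoff, the mean activation of all tested compounds plus 3 SD, cut at about 14% in these data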
MOR ag counter: OPRM1 agonists via beta-arrestin recruitment, confirmation, counter-screen for mouse HTR2A agonist project, cell-based, luminescence, single concentration; 5.3% of 2,300 active; shares compounds with m5-HT2A agonist; AID 624380, 2012; U2OS OPRM1 beta-arrestin PathHunter; DMSO 0%, DAMGO 9.3 µM 100%; activation, % at 9.3 µM;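 active means mean activation above the mean of DMSO-only wells plus 3 SD, cut at about 0.5% in these data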
HTR2A ag conf: mouse HTR2A agonists, beta-arrestin recruitment, confirmation, cell-based, luminescence, CHO-K1 PathHunter, triplicate | 19% of 2,300 active | DMSO 0%, 30 µM serotonin 100% | shares compounds with m5-HT2A agonist | activation, % at 7.6 µM;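 active means mean activation across triplicates above the hit threshold derived in the original primary screen, cut at about 15% in these data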
Of the large screens only hits and unclear results are named; the others gave an inactive call (follow-up assays come after a bar, where shown).

COc1ccc(C)cc1NC(=O)CN1CCN(c2ccccn2)CC1	none
COc1ccc2[nH]cc(CCN=C3SCC(=O)N3C)c2c1	m5-HT2A agonist 18 | MOR ag counter inactive | HTR2A ag conf inactive
COC(=O)C1=C(C)NC(=O)CC1c1cccc(Cl)c1Cl (configuration not stated)	m5-HT2A agonist 24 | MOR ag counter inactive | HTR2A ag conf inactive
CO[C@H]1CN(C)C(=O)c2ccc(NC(=O)C3CCC3)cc2OC[C@H](C)N(CC2CCCCC2)C[C@@H]1C	none (no result: CCR6 antagonist, CXCR6 inh, APJ antagonist, APJ ag)
CCOC(=O)c1c(C)[nH]c(C(=O)OCC(=O)Nc2ccc(Cl)cn2)c1C	none
O=S(=O)(Nc1ccc2c3c(cccc13)CC2)c1ccc(F)cc1	none
CC(=O)N1N=C(c2ccccc2O)CC1c1cccs1 (configuration not stated)	none
Cc1c(C(=O)Nc2ccc(S(=O)(=O)N3CCOCC3)cc2)cccc1[N+](=O)[O-]	m5-HT2A agonist 19.2 | MOR ag counter inactive | HTR2A ag conf inactive
Oc1ccc(CCNc2c3ccccc3nc3ccccc23)cc1O	m5-HT2A agonist 42 | MOR ag counter inactive | HTR2A ag conf 58
OCCC1CN(Cc2cnn(-c3ccc(F)cc3)c2)CCN1Cc1ccsc1 (configuration not stated)	none
Cc1ccccc1C(=O)NC(CC(C)C)C(=O)OCc1cc(=O)n2cc(Br)ccc2n1 (configuration not stated)	none
O=C(Nc1ccc(Cl)cc1)c1ccco1	m5-HT2A agonist 15 | MOR ag counter inactive | HTR2A ag conf inactive
O=C(Nc1ccc(F)cc1)Oc1ccc[nH]c1=O	m5-HT2A agonist 15 | MOR ag counter inactive | HTR2A ag conf inactive
Cc1ccc(CN2CCN(c3ccccn3)CC2)s1	m5-HT2A agonist 48.8 | MOR ag counter inactive | HTR2A ag conf 103.0
C=CCSc1nc(=O)n2ccccc2n1	none
Cc1cc2cc(CNC(=O)Nc3cccc(Cl)c3)ccc2n1C	none
CN1CCN(C(=O)c2cc3ccccc3[nH]2)CC1	none
COc1ccccc1-c1nc2c(c(SCC(=O)N3CCCCC3)n1)Cc1c(CO)cnc(C)c1O2	m5-HT2A agonist 14.7 | MOR ag counter inactive | HTR2A ag conf inactive
COc1ccccc1NC(=O)c1ccc2c(c1)N(CC(=O)NC(C)C)C(=O)C(C)(C)O2	none
COCC(=O)N1CCC(c2nc3ccccc3[nH]2)CC1	none (no result: CCR6 antagonist, APJ antagonist, APJ ag)
CC(C)C(=O)Nc1cccc(-c2nc3ncccc3o2)c1	m5-HT2A agonist 25.6 | MOR ag counter inactive | HTR2A ag conf inactive
CS(=O)(=O)N(CC(=O)O)c1cc(C(F)(F)F)ccc1Cl	none
Cc1cccc(NS(=O)(=O)c2ccc(C3CCCCC3)cc2)n1	none
CCOC(=O)C1CCCN(c2c(NCCCN(CC)c3ccccc3)c(=O)c2=O)C1 (configuration not stated)	none
CC(C)C[C@H](NC(=O)c1nc[nH]c1C(=O)NCCCCCNC(=O)OC(C)(C)C)C(=O)OCc1ccccc1	none
CC(Sc1ncnc2sc(-c3ccccc3)cc12)C(N)=O (configuration not stated)	none
O=C1c2cccc3c(N4CCCCC4)ccc(c23)C(=O)N1c1ccc(O)cc1	none
CN(C)c1ccc(C(C(=O)NCc2ccccc2)N(Cc2ccco2)C(=O)c2snc(C(N)=O)c2N)cc1 (configuration not stated)	m5-HT2A agonist 16 (no result: APJ antagonist, APJ ag) | MOR ag counter inactive | HTR2A ag conf inactive
O=C(N=c1ccn(-c2nc3ccccc3nc2NS(=O)(=O)c2ccccc2)cc1)c1ccccc1Cl	none
CCOc1cc2[nH]c(=S)n(CCCCC(=O)NCc3ccco3)c(=O)c2cc1OCC	none
Cc1cccc(NCCNc2cccc(C)c2)c1	none
CCCn1c(SCc2nc(-c3cccs3)no2)nnc1-c1ccncc1	none
O=C(COc1ccc2ccccc2c1)N1CCNCC1	none
CCC(C)(C)NC(=O)CN(C(=O)C(=O)Nc1ccc2c(c1)OCCO2)N1CCOCC1	m5-HT2A agonist 16.1 | MOR ag counter inactive | HTR2A ag conf inactive
COc1ccc(C(=O)NNC2=CC(=O)CC(C)(C)C2)cc1	m5-HT2A agonist 19 | MOR ag counter inactive | HTR2A ag conf inactive
O=C(O)CSc1cnc2ccccc2n1	m5-HT2A agonist 18.0 | MOR ag counter inactive | HTR2A ag conf inactive
CCOC(=O)C1CCN(S(=O)(=O)c2c(C)n(C)c(=O)n(C)c2=O)CC1	m5-HT2A agonist 20.9 | MOR ag counter inactive | HTR2A ag conf inactive
CCO[C@H]1OC(C(=O)O)=C[C@@H](c2ccccc2)[C@@H]1CCCO	m5-HT2A agonist 15.4 | MOR ag counter inactive | HTR2A ag conf inactive
Cc1cc(C)c2nc(NNC(=O)c3ccc(S(=O)(=O)N4CC(C)CC(C)C4)cc3)sc2c1 (configuration not stated)	m5-HT2A agonist 62 | MOR ag counter inactive | HTR2A ag conf inactive
CNC[C@H](O)c1cccc(O)c1	m5-HT2A agonist 17 | MOR ag counter inactive | HTR2A ag conf 47
O=C(NNc1c2ccccc2nc2ccccc12)c1ccccc1O	none
CCOC(=O)c1[nH]c2ccccc2c1NC(=O)Nc1ccc(OC)cc1	m5-HT2A agonist 25 | MOR ag counter inactive | HTR2A ag conf inactive
CCOC(=O)CCCNC(=O)COc1ccccc1C#N	m5-HT2A agonist 19 | MOR ag counter inactive | HTR2A ag conf inactive

High-throughput results as filed in PubChem.
